Test results as given in ChEMBL document CHEMBL4020797, “Design, synthesis and evaluation of antitumor acylated monoaminopyrroloquinazolines” (2017).

Legend:
MDA-MB-231 = assay: Antiproliferative activity against human MDA-MB-231 after 72 hrs by MTT assay; format: functional; conditions: for GI50: MDA-MB-231, 72 h
Summary of the method: (§1)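 Triple-negative breast cancer cells were exposed to a range of compound concentrations for 72 h, and viable cells were then quantified spectrophotometrically with MTT reagent. GI50 (concentration giving 50% growth inhibition) was derived from dose-response curves by non-linear regression and reported as mean ± SD from at least two independent measurements. The highest concentration tested was 100 μM.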

MDA-MB-468 = assay: Antiproliferative activity against human MDA-MB-468 after 72 hrs by MTT assay; format: functional; conditions: for GI50: MDA-MB-468, 72 h; summary of the method: as §1

| GI50 (MDA-MB-231) [µM] | GI50 (MDA-MB-468) [µM] | Compound | Activity (MDA-MB-231) | Activity (MDA-MB-468) |
| --- | --- | --- | --- | --- |
| 72.8 | 28.3 | CCC(=O)Nc1ncc2c(ccc3[nH]ccc32)n1 | – | – |
| > 100 | > 100 | CC(C)C(=O)Nc1ncc2c(ccc3[nH]ccc32)n1 | – | – |
| > 100 | > 100 | CC(=O)Nc1ncc2c(ccc3[nH]ccc32)n1 | – | – |
| 3.46 | 2.02 | CCCC(=O)Nc1ncc2c(ccc3[nH]ccc32)n1 | – | – |
| 0.2 | 0.088 | O=C(Nc1ncc2c(ccc3[nH]ccc32)n1)c1ccc2ccccc2c1 | Dose-dependent effect | Dose-dependent effect |
| > 100 | > 100 | CC(C)(C)C(=O)Nc1ncc2c(ccc3[nH]ccc32)n1 | – | – |
